target: Protein kinase C alpha type (Homo sapiens, UniProt P17252); test: Displacement of [20-3H]phorbol 12,13-dibutyrate from PKCalpha (unknown origin) in the presence of porcine brain phosphatidylserine by scintillation counting
Procedure, shortened: (§1)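 Competitive binding against bound [20-3H]PDBu with 100 μg/ml phosphatidylserine present. Each curve used six ligand concentrations, each measured in triplicate. IC50 was obtained by least-squares fit of a theoretical sigmoidal competition curve. Ki was calculated from IC50 after correcting for competition by [3H]PDBu. Values are mean ± SE of at least three independent experiments.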

**Q.** How did the Ki turn out when `Cc1ccc(C#Cc2ccc(/C=C3\CC(CO)(COC(=O)c4cn(C)c5ccccc45)OC3=O)cc2)cc1` (stereo not drawn) was run?
**A.** 257 nM

**Q.** For `CC(C)CC(C/C=C1/CC(CO)(COC(=O)c2cn(C)c3ccccc23)OC1=O)CC(C)C` (stereo not drawn), which Ki is on record?
**A.** 83.1 nM

**Q.** How did the Ki turn out when `CCCCCCCCC/C=C1\CC(CO)(COC(=O)c2cn(C)c3ccccc23)OC1=O` (stereo not drawn) was run?
**A.** 106 nM

**Q.** Which Ki does the source give for `Cc1ccc(C#Cc2ccc(C=C3CC(CO)(COC(=O)c4cn(C)c5ccccc45)OC3=O)cc2)cc1` (stereo not drawn) here?
**A.** 116 nM

**Q.** Which Ki does the source give for `CCCC(CCC)C(=O)OCC1(CO)C/C(=C\c2cn(C)c3ccccc23)C(=O)O1` (stereo not drawn) here?
**A.** 12.9 nM

**Q.** `CCCC(/C=C1\CC(CO)(COC(=O)c2cn(C)c3ccccc23)OC1=O)CCC` (stereo not drawn) was tested. Which Ki did it give?
**A.** 504 nM

**Q.** With `CC(C)CC(C/C=C1\CC(CO)(COC(=O)c2cn(C)c3ccccc23)OC1=O)CC(C)C` (stereo not drawn) as the compound, how does the Ki read?
**A.** 73 nM

**Q.** Which Ki does the source give for `CC(C)=C1CC(CO)(COC(=O)c2cn(C)c3ccccc23)OC1=O` (stereo not drawn) here?
**A.** 698 nM

target: T1, Protein kinase C epsilon type (Homo sapiens, UniProt Q02156); test: Displacement of [20-3H]phorbol 12,13-dibutyrate from PKCepsilon (unknown origin) in the presence of porcine brain phosphatidylserine by scintillation counting; procedure, shortened: as §1
T1 sequence (Q02156 whole entry): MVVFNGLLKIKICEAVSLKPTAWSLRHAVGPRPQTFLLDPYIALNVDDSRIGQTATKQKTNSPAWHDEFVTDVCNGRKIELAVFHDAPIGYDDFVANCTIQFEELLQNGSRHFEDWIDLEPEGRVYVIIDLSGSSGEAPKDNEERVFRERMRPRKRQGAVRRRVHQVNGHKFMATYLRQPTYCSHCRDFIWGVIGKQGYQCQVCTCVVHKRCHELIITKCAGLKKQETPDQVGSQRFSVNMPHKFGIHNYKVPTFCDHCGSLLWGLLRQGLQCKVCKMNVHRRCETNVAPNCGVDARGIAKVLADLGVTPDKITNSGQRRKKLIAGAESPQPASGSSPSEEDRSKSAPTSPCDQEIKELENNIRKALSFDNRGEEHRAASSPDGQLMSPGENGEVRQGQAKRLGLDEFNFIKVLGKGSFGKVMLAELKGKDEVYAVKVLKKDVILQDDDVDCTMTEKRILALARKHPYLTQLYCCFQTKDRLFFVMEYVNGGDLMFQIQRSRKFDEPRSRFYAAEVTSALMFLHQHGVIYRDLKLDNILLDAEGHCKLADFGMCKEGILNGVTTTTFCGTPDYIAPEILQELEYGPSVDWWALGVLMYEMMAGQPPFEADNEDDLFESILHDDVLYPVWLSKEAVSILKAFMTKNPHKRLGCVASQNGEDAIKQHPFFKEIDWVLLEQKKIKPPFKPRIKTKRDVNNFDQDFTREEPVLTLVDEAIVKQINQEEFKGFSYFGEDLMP

**Q.** With `Cc1ccc(C#Cc2ccc(/C=C3\CC(CO)(COC(=O)c4cn(C)c5ccccc45)OC3=O)cc2)cc1` (stereo not drawn) as the compound, how does the Ki read?
**A.** 119 nM

**Q.** For `CC(C)CC(C/C=C1/CC(CO)(COC(=O)c2cn(C)c3ccccc23)OC1=O)CC(C)C` (stereo not drawn), which Ki is on record?
**A.** 55 nM

**Q.** With `CCCCCCCCC/C=C1\CC(CO)(COC(=O)c2cn(C)c3ccccc23)OC1=O` (stereo not drawn) as the compound, how does the Ki read?
**A.** 59.6 nM

**Q.** `Cc1ccc(C#Cc2ccc(C=C3CC(CO)(COC(=O)c4cn(C)c5ccccc45)OC3=O)cc2)cc1` (stereo not drawn) was tested. Which Ki did it give?
**A.** 131 nM

**Q.** For `CCCC(CCC)C(=O)OCC1(CO)C/C(=C\c2cn(C)c3ccccc23)C(=O)O1` (stereo not drawn), which Ki is on record?
**A.** 31 nM

**Q.** Which Ki does the source give for `CCCC(/C=C1\CC(CO)(COC(=O)c2cn(C)c3ccccc23)OC1=O)CCC` (stereo not drawn) here?
**A.** 295 nM

**Q.** Which Ki does the source give for `CC(C)CC(C/C=C1\CC(CO)(COC(=O)c2cn(C)c3ccccc23)OC1=O)CC(C)C` (stereo not drawn) here?
**A.** 27.3 nM

**Q.** Which Ki does the source give for `CC(C)=C1CC(CO)(COC(=O)c2cn(C)c3ccccc23)OC1=O` (stereo not drawn) here?
**A.** 301 nM

target: T2, RAS guanyl-releasing protein 1 (Homo sapiens, UniProt O95267); test: Displacement of [20-3H]phorbol 12,13-dibutyrate from RasGRP1 (unknown origin) in the presence of porcine brain phosphatidylserine by scintillation counting; procedure, shortened: as §1
T2 sequence (O95267 whole entry): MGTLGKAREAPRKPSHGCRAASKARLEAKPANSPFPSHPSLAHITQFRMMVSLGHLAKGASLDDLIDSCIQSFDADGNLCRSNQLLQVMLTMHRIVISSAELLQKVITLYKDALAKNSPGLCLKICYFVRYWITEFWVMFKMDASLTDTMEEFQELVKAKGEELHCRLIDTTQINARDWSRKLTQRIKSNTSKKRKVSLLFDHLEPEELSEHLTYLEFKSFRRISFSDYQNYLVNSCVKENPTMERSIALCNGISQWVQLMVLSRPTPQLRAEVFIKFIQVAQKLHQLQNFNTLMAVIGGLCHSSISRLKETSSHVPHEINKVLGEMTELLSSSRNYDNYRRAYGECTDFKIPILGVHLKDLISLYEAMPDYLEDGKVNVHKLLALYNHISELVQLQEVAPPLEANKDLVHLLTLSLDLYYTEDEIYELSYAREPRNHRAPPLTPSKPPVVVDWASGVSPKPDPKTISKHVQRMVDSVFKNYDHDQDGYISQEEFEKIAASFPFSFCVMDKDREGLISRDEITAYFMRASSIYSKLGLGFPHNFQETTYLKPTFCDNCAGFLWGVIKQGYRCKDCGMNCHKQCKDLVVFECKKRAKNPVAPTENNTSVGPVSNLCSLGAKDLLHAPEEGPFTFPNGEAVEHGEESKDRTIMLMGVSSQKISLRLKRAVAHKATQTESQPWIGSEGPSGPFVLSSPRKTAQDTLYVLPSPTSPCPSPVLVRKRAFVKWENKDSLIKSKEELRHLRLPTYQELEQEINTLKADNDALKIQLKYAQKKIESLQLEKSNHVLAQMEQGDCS

**Q.** With `Cc1ccc(C#Cc2ccc(/C=C3\CC(CO)(COC(=O)c4cn(C)c5ccccc45)OC3=O)cc2)cc1` (stereo not drawn) as the compound, how does the Ki read?
**A.** 40 nM

**Q.** Which Ki does the source give for `CC(C)CC(C/C=C1/CC(CO)(COC(=O)c2cn(C)c3ccccc23)OC1=O)CC(C)C` (stereo not drawn) here?
**A.** 22.6 nM

**Q.** `CCCCCCCCC/C=C1\CC(CO)(COC(=O)c2cn(C)c3ccccc23)OC1=O` (stereo not drawn) was tested. Which Ki did it give?
**A.** 63.3 nM

**Q.** Which Ki does the source give for `Cc1ccc(C#Cc2ccc(C=C3CC(CO)(COC(=O)c4cn(C)c5ccccc45)OC3=O)cc2)cc1` (stereo not drawn) here?
**A.** 22.6 nM

**Q.** With `CCCC(CCC)C(=O)OCC1(CO)C/C(=C\c2cn(C)c3ccccc23)C(=O)O1` (stereo not drawn) as the compound, how does the Ki read?
**A.** 0.58 nM

**Q.** With `CCCC(/C=C1\CC(CO)(COC(=O)c2cn(C)c3ccccc23)OC1=O)CCC` (stereo not drawn) as the compound, how does the Ki read?
**A.** 133 nM

**Q.** `CC(C)CC(C/C=C1\CC(CO)(COC(=O)c2cn(C)c3ccccc23)OC1=O)CC(C)C` (stereo not drawn) was tested. Which Ki did it give?
**A.** 31.3 nM

**Q.** Which Ki does the source give for `CC(C)=C1CC(CO)(COC(=O)c2cn(C)c3ccccc23)OC1=O` (stereo not drawn) here?
**A.** 666 nM

species: Homo sapiens; test: Selectivity index, ratio of Ki for PKCalpha (unknown origin) to Ki for RasGRP1 (unknown origin)

**Q.** With `Cc1ccc(C#Cc2ccc(/C=C3\CC(CO)(COC(=O)c4cn(C)c5ccccc45)OC3=O)cc2)cc1` (stereo not drawn) as the compound, how does the Ratio Ki read?
**A.** 6.5

**Q.** With `CC(C)CC(C/C=C1/CC(CO)(COC(=O)c2cn(C)c3ccccc23)OC1=O)CC(C)C` (stereo not drawn) as the compound, how does the Ratio Ki read?
**A.** 3.7

**Q.** Which Ratio Ki does the source give for `CCCCCCCCC/C=C1\CC(CO)(COC(=O)c2cn(C)c3ccccc23)OC1=O` (stereo not drawn) here?
**A.** 1.7

**Q.** Which Ratio Ki does the source give for `Cc1ccc(C#Cc2ccc(C=C3CC(CO)(COC(=O)c4cn(C)c5ccccc45)OC3=O)cc2)cc1` (stereo not drawn) here?
**A.** 5.1

**Q.** How did the Ratio Ki turn out when `CCCC(CCC)C(=O)OCC1(CO)C/C(=C\c2cn(C)c3ccccc23)C(=O)O1` (stereo not drawn) was run?
**A.** 22

**Q.** `CCCC(/C=C1\CC(CO)(COC(=O)c2cn(C)c3ccccc23)OC1=O)CCC` (stereo not drawn) was tested. Which Ratio Ki did it give?
**A.** 3.8

**Q.** Which Ratio Ki does the source give for `CC(C)CC(C/C=C1\CC(CO)(COC(=O)c2cn(C)c3ccccc23)OC1=O)CC(C)C` (stereo not drawn) here?
**A.** 2.3

**Q.** For `CC(C)=C1CC(CO)(COC(=O)c2cn(C)c3ccccc23)OC1=O` (stereo not drawn), which Ratio Ki is on record?
**A.** 1.08

species: Homo sapiens; test: Selectivity index, ratio of Ki for PKCepsilon (unknown origin) to Ki for RasGRP1 (unknown origin)

**Q.** `Cc1ccc(C#Cc2ccc(/C=C3\CC(CO)(COC(=O)c4cn(C)c5ccccc45)OC3=O)cc2)cc1` (stereo not drawn) was tested. Which Ratio Ki did it give?
**A.** 3

**Q.** For `CC(C)CC(C/C=C1/CC(CO)(COC(=O)c2cn(C)c3ccccc23)OC1=O)CC(C)C` (stereo not drawn), which Ratio Ki is on record?
**A.** 2.4

**Q.** `CCCCCCCCC/C=C1\CC(CO)(COC(=O)c2cn(C)c3ccccc23)OC1=O` (stereo not drawn) was tested. Which Ratio Ki did it give?
**A.** 0.94

**Q.** With `Cc1ccc(C#Cc2ccc(C=C3CC(CO)(COC(=O)c4cn(C)c5ccccc45)OC3=O)cc2)cc1` (stereo not drawn) as the compound, how does the Ratio Ki read?
**A.** 5.8

**Q.** Which Ratio Ki does the source give for `CCCC(CCC)C(=O)OCC1(CO)C/C(=C\c2cn(C)c3ccccc23)C(=O)O1` (stereo not drawn) here?
**A.** 53

**Q.** With `CCCC(/C=C1\CC(CO)(COC(=O)c2cn(C)c3ccccc23)OC1=O)CCC` (stereo not drawn) as the compound, how does the Ratio Ki read?
**A.** 2.2

**Q.** With `CC(C)CC(C/C=C1\CC(CO)(COC(=O)c2cn(C)c3ccccc23)OC1=O)CC(C)C` (stereo not drawn) as the compound, how does the Ratio Ki read?
**A.** 0.87

**Q.** Which Ratio Ki does the source give for `CC(C)=C1CC(CO)(COC(=O)c2cn(C)c3ccccc23)OC1=O` (stereo not drawn) here?
**A.** 0.45

species: Homo sapiens; test: Selectivity index, ratio of Ki for PKCalpha (unknown origin) to Ki for PKCepsilon (unknown origin)

**Q.** With `Cc1ccc(C#Cc2ccc(/C=C3\CC(CO)(COC(=O)c4cn(C)c5ccccc45)OC3=O)cc2)cc1` (stereo not drawn) as the compound, how does the Ratio Ki read?
**A.** 2.2

**Q.** For `CC(C)CC(C/C=C1/CC(CO)(COC(=O)c2cn(C)c3ccccc23)OC1=O)CC(C)C` (stereo not drawn), which Ratio Ki is on record?
**A.** 1.5

**Q.** With `CCCCCCCCC/C=C1\CC(CO)(COC(=O)c2cn(C)c3ccccc23)OC1=O` (stereo not drawn) as the compound, how does the Ratio Ki read?
**A.** 1.8

**Q.** Which Ratio Ki does the source give for `Cc1ccc(C#Cc2ccc(C=C3CC(CO)(COC(=O)c4cn(C)c5ccccc45)OC3=O)cc2)cc1` (stereo not drawn) here?
**A.** 0.89

**Q.** For `CCCC(CCC)C(=O)OCC1(CO)C/C(=C\c2cn(C)c3ccccc23)C(=O)O1` (stereo not drawn), which Ratio Ki is on record?
**A.** 0.42

**Q.** `CCCC(/C=C1\CC(CO)(COC(=O)c2cn(C)c3ccccc23)OC1=O)CCC` (stereo not drawn) was tested. Which Ratio Ki did it give?
**A.** 1.7

**Q.** How did the Ratio Ki turn out when `CC(C)CC(C/C=C1\CC(CO)(COC(=O)c2cn(C)c3ccccc23)OC1=O)CC(C)C` (stereo not drawn) was run?
**A.** 2.7

**Q.** How did the Ratio Ki turn out when `CC(C)=C1CC(CO)(COC(=O)c2cn(C)c3ccccc23)OC1=O` (stereo not drawn) was run?
**A.** 2.3
